The subject of test [1] is MDCK. The test is described as follows: Cytotoxicity against MDCK cells assessed as reduction in cell viability after 72 hrs by CCK-8 assay. The conditions noted are these: Canis lupus familiaris. Type of test: cell-based. A general note: Tetrazolium dyes change colour on reduction, which living cells bring about.
In test [2] the test system is Mycobacterium tuberculosis. Briefly: Antitubercular activity against auto-luminescent Mycobacterium tuberculosis H37Ra measured for 5 days by luminescence assay. The class given is functional. Particulars: 120 h. The essentials:
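Unmarked autoluminescent H37Ra homogenised with glass beads, grown in 7H9 with 0.05% Tween 80 and 10% OADC to OD600 0.3–0.5. At 2 million RLU, diluted to 2000–4000 RLU in Tween-free 7H9. Compounds tested in 3-fold steps from […] μg mL⁻¹, with DMSO and rifampicin (10, 1, 0.1 μg mL⁻¹) controls. RLU read daily for 5 days. MIClux is the lowest concentration giving RLUdrug/RLUDMSO below 10%.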

In test [3] the test system is Mycobacterium tuberculosis. The test is described as follows: Antitubercular activity against Mycobacterium tuberculosis H37Ra measured for 5 days by resazurin dye-based assay. The class given is functional. Particulars: 120 h.

What is called IC50 is the concentration that inhibits the measured activity by half. One may read the MIC90 as an inhibitory concentration at the 90% level, which refers to growth in some studies and to a panel of isolates in others. Low readings indicate higher susceptibility, high ones lower susceptibility. Usually MIC stands for the smallest concentration in the dilution series that meets the test's criterion for growth inhibition. Low values mean a more susceptible organism, high ones a less susceptible organism.

The structures appear in SMILES notation. Converted amounts (≈) assume the structure as drawn. Bounds are passed on as bounds.

Turning to `NC(=S)N/N=C(/C=C/c1ccc(Cl)c(F)c1)c1nc2ccccc2[nH]1`, the IC50 in test [1] was 1.5 µg/mL (≈ 4.01 µM). Further, the MIC90 in test [2] came out at 5 µg/mL (≈ 13.4 µM).

The compound `Cc1csc(N/N=C(/C=C/c2ccc(F)cc2)c2nc3ccccc3[nH]2)n1` returned an MIC90 in test [2] of 5 µg/mL (≈ 13.2 µM). Same read-out and setting: the figure for `NC(=S)N/N=C(/C=C/c1ccc[nH]1)c1nc2ccccc2[nH]1` is 100 µg/mL (≈ 322 µM). With `NC(=S)N/N=C(/C=C/c1ccc(Br)cc1)c1nc2ccccc2[nH]1`, the IC50 in test [1] was 2.6 µg/mL (≈ 6.5 µM). Moreover, the MIC90 in test [2] stood at 4 µg/mL (≈ 9.99 µM).

In turn, `Cc1ccc(/C=C/C(=N/Nc2nc(C)cs2)c2nc3ccccc3[nH]2)cc1` yielded an MIC90 in test [2] of 10 µg/mL (≈ 26.8 µM). On the same count and under the same terms, the figure for `COc1ccc(/C=C/C(=N/NC(N)=S)c2nc3ccccc3[nH]2)cc1` is 10 µg/mL (≈ 28.5 µM); for `Cc1csc(N/N=C(/C=C/c2cccc3[nH]ccc23)c2nc3ccccc3[nH]2)n1` it is 10 µg/mL (≈ 25.1 µM). As for `Cc1csc(N/N=C(/C=C/c2ccccc2)c2nc3ccccc3[nH]2)n1`, the IC50 in test [1] turned out to be 2.9 µg/mL (≈ 8.07 µM). The compound further had an MIC90 in test [2] of 4 µg/mL (≈ 11.1 µM). For `Cc1csc(N/N=C(/C=C/c2ccc(F)c(C)c2)c2nc3ccccc3[nH]2)n1`, the MIC90 in test [2] was 10 µg/mL (≈ 25.5 µM). With `NC(=S)N/N=C(/C=C/c1ccc(OC(F)(F)F)cc1)c1nc2ccccc2[nH]1`, the IC50 in test [1] was found to be 0.34 µg/mL (≈ 0.839 µM). This compound showed an MIC90 in test [2] of 5 µg/mL (≈ 12.3 µM). In test [2], `Cc1csc(N/N=C(/C=C/c2ccc(Br)cc2)c2nc3ccccc3[nH]2)n1` gave an MIC90 of 10 µg/mL (≈ 22.8 µM). On the same count and under the same terms, to `COc1cc(OC)c(/C=C/C(=N/NC(N)=S)c2nc3ccccc3[nH]2)c(OC)c1` belongs over 50 µg/mL. For the compound `NC(=S)N/N=C(/C=C/c1cc(F)cc(F)c1)c1nc2ccccc2[nH]1`, the IC50 in test [1] was 1.6 µg/mL (≈ 4.48 µM). In test [2], this compound displayed an MIC90 of 5 µg/mL (≈ 14 µM). The corresponding values for `CCN(CC)c1ccc(/C=C/C(=N/Nc2nc(C)cs2)c2nc3ccccc3[nH]2)cc1` are over 30 µg/mL and 2.5 µg/mL (≈ 5.81 µM). Regarding `COc1cccc(/C=C/C(=N/NC(N)=S)c2nc3ccccc3[nH]2)c1OC`, the IC50 in test [1] was 3.9 µg/mL (≈ 10.2 µM). This compound returned an MIC90 in test [2] of 5 µg/mL (≈ 13.1 µM). `Cc1csc(N/N=C(/C=C/c2ccc[nH]2)c2nc3ccccc3[nH]2)n1`: the MIC90 in test [2] is 100 µg/mL (≈ 287 µM).

For the compound `NC(=S)N/N=C(/C=C/c1ccccc1)c1nc2ccccc2[nH]1`, the IC50 in test [1] is 3.4 µg/mL (≈ 10.6 µM). This compound also gave an MIC90 in test [2] of 5 µg/mL (≈ 15.6 µM). The compound `CCN(CC)c1ccc(/C=C/C(=N/NC(N)=S)c2nc3ccccc3[nH]2)cc1` showed an MIC90 in test [2] of 10 µg/mL (≈ 25.5 µM). On to `Cc1cc(/C=C/C(=N/NC(N)=S)c2nc3ccccc3[nH]2)ccc1F`, for which the IC50 in test [1] turned out to be 1.6 µg/mL (≈ 4.53 µM). Besides, the MIC90 in test [2] worked out at 4 µg/mL (≈ 11.3 µM). In test [2], `Cc1csc(N/N=C(/C=C/c2cc(F)cc(F)c2)c2nc3ccccc3[nH]2)n1` had an MIC90 of 10 µg/mL (≈ 25.3 µM). On the same count and under the same terms, the figure for `COc1cc(OC)c(/C=C/C(=N/Nc2nc(C)cs2)c2nc3ccccc3[nH]2)c(OC)c1` is over 50 µg/mL. `Cc1ccc(/C=C/C(=N/NC(N)=S)c2nc3ccccc3[nH]2)cc1`: in test [1], the IC50 came to 3.7 µg/mL (≈ 11 µM). The compound further showed an MIC90 in test [2] of 5 µg/mL (≈ 14.9 µM). With `COc1cccc(/C=C/C(=N/Nc2nc(C)cs2)c2nc3ccccc3[nH]2)c1OC`, in test [2], the MIC90 is 10 µg/mL (≈ 23.8 µM). Regarding `Cc1csc(N/N=C(/C=C/c2ccc(Cl)c(F)c2)c2nc3ccccc3[nH]2)n1`, in test [2], the MIC90 came to 10 µg/mL (≈ 24.3 µM). For the compound `NC(=S)N/N=C(/C=C/c1ccc(F)cc1)c1nc2ccccc2[nH]1`, the IC50 in test [1] was found to be 1.6 µg/mL (≈ 4.71 µM). The MIC90 in test [2] came to 2.5 µg/mL (≈ 7.37 µM). The corresponding values for `COc1ccc(/C=C/C(=N/Nc2nc(C)cs2)c2nc3ccccc3[nH]2)cc1` are 1.9 µg/mL (≈ 4.88 µM) and 10 µg/mL (≈ 25.7 µM). In test [2], `Cc1csc(N/N=C(/C=C/c2ccc(OC(F)(F)F)cc2)c2nc3ccccc3[nH]2)n1` displayed an MIC90 of 10 µg/mL (≈ 22.6 µM). As to `NC(=S)N/N=C(/C=C/c1cccc2[nH]ccc12)c1nc2ccccc2[nH]1`, the IC50 in test [1] is 0.91 µg/mL (≈ 2.52 µM). Also, the MIC90 in test [2] is 5 µg/mL (≈ 13.9 µM). With `CCNC(=O)Nc1nc2cc(-c3cccnc3)cc(-c3ccccn3)c2[nH]1`, it took 0.001 µg/mL (≈ 0.00279 µM) to inhibit growth in test [3] (MIC). `CO[C@H]1/C=C/O[C@@]2(C)Oc3c(C)c(O)c4c(O)c(c(/C=N/N5CCN(C)CC5)c(O)c4c3C2=O)NC(=O)/C(C)=C\C=C\[C@H](C)[C@H](O)[C@@H](C)[C@@H](O)[C@@H](C)[C@H](OC(C)=O)[C@@H]1C` [RIFAMPIN] had an MIC90 in test [2] of 0.25 µg/mL (≈ 0.304 µM).

The record behind these values is ChEMBL document CHEMBL4480361, “Design, synthesis, and in vitro biological evaluation of novel benzimidazole tethered allylidenehydrazinylmethylthiazole derivatives as potent inhibitors of Mycobacterium tuberculosis” (Medchemcomm, 2019).
